# Bioassay records from PubChem BioAssay.
# PREPL inhibitor: PREPL enzyme inhibitors, primary screen, biochemical, fluorescence polarization | recombinant PREPL, fluorescence polarization activity-based probe | AID 2751, 2010 | inhibition, % at 5.96 µM | 320,000 tested, 0.68% active | Prolyl endopeptidase-like (Homo sapiens), Q4J6C6; in the data active means inhibition above about 43%;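 further: 0% = enzyme with DMSO and 100% = wells lacking enzyme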
# PAFAH1B3 inh: PAFAH1B3 enzyme inhibitors, primary screen, biochemical, fluorescence polarization, human; Platelet-activating factor acetylhydrolase IB subunit alpha1 (Homo sapiens), Q15102; recombinant PAFAH1B3, FP-rhodamine probe; inhibition, % at 3.39 µM; 340,000 tested, 0.28% active;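 active means inhibition above the screen-wide average of all tested compounds plus 3 SD, cut at about 25% in these data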;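 further: 0% = enzyme with DMSO only and 100% = wells lacking PAFAH1B3 protein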
# Target sequence (Q15102 whole entry, looked up): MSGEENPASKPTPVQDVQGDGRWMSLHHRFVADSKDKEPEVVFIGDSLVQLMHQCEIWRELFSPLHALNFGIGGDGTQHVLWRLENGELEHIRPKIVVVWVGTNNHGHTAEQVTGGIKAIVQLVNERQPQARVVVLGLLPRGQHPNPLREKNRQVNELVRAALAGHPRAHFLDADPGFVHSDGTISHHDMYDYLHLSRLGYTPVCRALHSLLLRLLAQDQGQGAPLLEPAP
# Apaf-1 inh: inhibitors of human Apaf-1 apoptosome, primary screen, biochemical, DEVD-Rh110 fluorescence, uHTS; Apoptotic protease-activating factor 1 (Homo sapiens), O14727; reconstituted apoptosome caspase-3 activity; inhibition, % at 20 µM; 330,000 tested, 0.71% active; AID 489030, 2010; active means inhibition of at least 40% at 20 µM;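 further: plate controls were DMSO wells for no effect and DEVD-CHO caspase inhibitor wells for full effect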
#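 Material: reconstituted apoptosome with Apaf-1, cytochrome c, caspase-9, procaspase-3, dATP. Technique: Rh110 fluorescence intensity. Buffer or medium: pH 7.5 Hepes buffer with CHAPS, BSA, DTT. Times: 30 min plus 50 min, RT.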
# PAFAH2 FP inh: PAFAH2 enzyme inhibitors, primary screen, biochemical, fluorescence polarization, human | recombinant PAFAH2, FP-rhodamine activity probe | 340,000 tested, 0.99% active | AID 492956, 2010 | inhibition, % at 3.39 µM;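 active means inhibition above the mean over all tested compounds plus 3 SD, cut at about 30% in these data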;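 further: inhibitors block probe labeling of enzyme so polarization drops; 0% = enzyme with DMSO and 100% = wells lacking PAFAH2 protein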
# pPAFAH FP inh: pPAFAH enzyme inhibitors, primary screen, biochemical, fluorescence polarization, human; Platelet-activating factor acetylhydrolase (Homo sapiens), Q13093; recombinant pPAFAH, FP-rhodamine probe fluorescence polarization; inhibition, % at 3.39 µM; 330,000 tested, 1.5% active; AID 463082, 2010;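 active means inhibition above the mean inhibition across the screen plus 3 SD, cut at about 25% in these data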;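 further: inhibitors block binding of the rhodamine activity-based probe so polarization drops; 0% = enzyme with DMSO and 100% = wells lacking pPAFAH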
# PAFAH1B2 FP inh: PAFAH1B2 enzyme inhibitors, primary screen, biochemical, fluorescence polarization, human. recombinant PAFAH1B2, FP-rhodamine activity probe. inhibition, % at 3.39 µM. 340,000 tested, 1.2% active. AID 492953, 2010;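 active means inhibition above the mean of all tested compounds plus 3 SD, cut at about 24% in these data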;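 further: 0% = enzyme with DMSO and 100% = wells lacking PAFAH1B2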
# Target sequence (P68402 whole entry, looked up): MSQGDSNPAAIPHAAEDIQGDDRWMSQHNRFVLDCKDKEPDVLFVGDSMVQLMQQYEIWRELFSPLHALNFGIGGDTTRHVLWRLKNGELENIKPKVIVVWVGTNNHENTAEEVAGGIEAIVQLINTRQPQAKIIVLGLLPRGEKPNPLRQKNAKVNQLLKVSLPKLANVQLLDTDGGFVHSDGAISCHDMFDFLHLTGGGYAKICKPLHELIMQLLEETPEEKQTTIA
# Numbers without * were called inactive; / = no result shown. This is a sample that favours compounds with a hit; in the whole collection about 3.5% have one here.
SMILES,PREPL inhibitor,PAFAH1B3 inh,Apaf-1 inh,PAFAH2 FP inh,pPAFAH FP inh,PAFAH1B2 FP inh
O=c1c2ccccc2nc2n1C(CSCc1ccc(Cl)cc1Cl)CS2 (centres undefined),3.5,9.9,13.1,11.5,3.6,39.3*
COc1ccc2oc(C(=O)Nc3ccc(N4CCOCC4)cc3)c(C)c2c1,6.7,4.4,29.1,12.6,52.3*,3.4
CSc1ccc(C2C(C#N)=C(N)Oc3c2ccc(=O)c2c(C)oc(C)c32)cc1 (centres undefined),14.5,2.6,14.5,24.1,31.2*,2.0
CS(=O)(=O)c1[nH]nc(-c2ccccc2)c1C#N,4.5,13.2,-14.3,5.0,-1.5,10.2
O=C(C[n+]1cnn(CC(=O)c2ccc(Cl)cc2Cl)c1)c1ccc([N+](=O)[O-])cc1,41.8,7.2,/,-5.6,24.7*,-1.5
CC(C)(C)N/N=C1\CC(c2ccccc2)Oc2ccccc21 (centres undefined),3.5,2.4,10.9,0.3,2.0,0.9
CC(C)c1cc(C(=O)N2CCCC(Nc3ccc(F)cc3)C2)n[nH]1 (centres undefined),33.4,2.5,6.9,5.0,2.9,24.2*
CN1C(=O)C(C)(C)c2cc(S(=O)(=O)NCCc3ccc(Cl)cc3)ccc21,-40.7,2.7,4.3,5.3,29.8*,24.3*
COc1ccc(-c2[nH]c(-c3ccc(SC)cc3)nc2SCC(=O)Nc2nccs2)cc1,15.8,24.9,23.3,-20.5,7.2,27.1*
COCCNC(=O)CSc1nc2cc(OC)c(OC)cc2c(=O)n1CCC1=CCCCC1,/,-5.7,/,3.1,/,0.7
O=C(O)c1cc(N/N=C2/CC(c3ccccc3)Oc3ccccc32)ccc1Cl (centres undefined),-7.8,7.4,7.3,16.6,33.9*,1.6
CCN(C(=O)COC(=O)c1ccc(O)cc1)c1cccc2ccccc12,-1.4,5.9,15.8,13.3,-1.3,0.7
CCOC(=O)COc1ccc2c(c1)c(C(C)=O)c(C)n2-c1ccccc1,/,-6.1,/,4.5,/,5.6
CSc1ccccc1NC(=O)CN(C)Cc1c(O)ccc2ccccc12,-10.2,1.4,14.7,-7.8,3.9,10.3
COc1ccc(CN2CCN(C(=O)c3ccccc3C(=O)c3ccccc3)CC2)cc1OC,/,-0.1,/,1.8,/,-0.6
CN(C)c1ccc(NC(=O)CSc2nnc(-c3ccco3)c(-c3ccco3)n2)cc1,6.9,-6.9,20.9,10.3,17.7,4.7
CC(C)C(NC(=O)c1ccc(Cl)cc1Cl)C(=O)N1CCC1 (centres undefined),11.9,0.6,19.6,0.7,-2.4,9.6
O=c1cc(-c2ccc([N+](=O)[O-])cc2)nc2cc(-c3ccc(F)cc3)[nH]n12,30.9,10.3,7.8,17.4,32.5*,57.5*
Cc1ccc(O)c(O)c1,6.5,/,-4.0,/,13.1,/
COC(=O)/C=C1/SC(=NC(=O)c2ccc(Cl)cc2)NC1=O,2.9,7.8,-12.4,2.5,1.9,18.9
CCCN(C(=O)c1ccc(N2CCCC2=O)cc1)C1CCS(=O)(=O)C1 (centres undefined),0.7,1.7,1.6,7.6,2.6,-6.0
COc1ccc(Cl)cc1S(=O)(=O)Nc1noc2ccccc12,0.4,4.0,0.6,0.2,1.8,-2.0
O=C(CSc1nc2ccccc2c(=O)n1CCCN1CCOCC1)Nc1ccccc1OC(F)F,0.7,5.9,4.6,4.4,4.3,-0.9
O=c1[nH]c(Cc2cccs2)nc2scc(-c3ccc(Cl)cc3)c12,55.1*,-2.5,-1.7,-2.3,0.8,-2.5
CN(C)c1ccc(/C=C/c2ccc3ccccc3n2)cc1,60.2*,5.7,/,5.4,12.0,2.4
CN(c1ccccc1)S(=O)(=O)c1cccc(NC(=O)CSc2ncn[nH]2)c1,-4.5,-1.3,13.9,4.1,2.0,24.9*
